High-throughput results: PubChem BioAssay, Sanford-Burnham Center for Chemical Genomics
In the library only some 2% were active in any assay of this set; here they are far more common.
Scp1 inh – Scp-1 phosphatase inhibitors, primary screen, biochemical, colorimetric, uHTS | Recombinant Scp1, phosphopeptide, malachite green phosphate absorbance | inhibition, % at 20 µM | 340,000 compounds, 0.88% hits;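 active = inhibition above about 50% at 20 µM, limit read from the data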
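Test system: SCP-1 phosphatase catalytic domain, residues 76-261; measured by: colorimetric phosphate reagent with accelerator and stabiliser, absorbance at 630 nm; timing: enzyme reaction 45 min at room temperature, colour 5 min, stabilisation 30 min; also added: Phosphorylated 17-residue peptide substrate; compound dosing: one concentration, 20 µM, with 1.0% DMSO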
STEP inh – STEP phosphatase inhibitors, primary screen, biochemical, fluorescence intensity, uHTS | recombinant STEP, OMFP fluorogenic substrate | inhibition, % at 20 µM | 360,000 compounds, 0.25% hits | AID 588621, 2011;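 active = inhibition at 20 µM, scaled per plate between control wells, above about 37%, limit read from the data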
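System: isolated STEP enzyme; schedule: 20 min enzyme reaction at room temperature, protected from light; medium: Bis-Tris buffer pH 6.0, 2.5 mM DTT, 0.005% Tween 20; signal: fluorescence, 480/540 nm; dosing: single compound dose of 20 µM, 1% DMSO final; also added: OMFP substrate, 25 µM final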
LMPTP inh – LMPTP phosphatase inhibitors, primary screen, biochemical, fluorescence intensity, uHTS; recombinant LMPTP-A, OMFP fluorogenic substrate; inhibition, % at 20 µM; 360,000 compounds, 0.22% hits; AID 651560, 2012;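 active = compounds that cut the enzyme signal by at least half of the control window in the single-dose screen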
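Test system: LMPTP-A phosphatase enzyme; input: 0.625 nM LMPTP-A final; reagent: OMFP substrate, 400 µM final; compound dosing: 20 µM single dose, 3% DMSO; incubation: 50 min dark incubation at room temperature; measured by: endpoint fluorescence intensity from OMFP dephosphorylation; measure: % inhibition relative to no-enzyme and uninhibited control wells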
DNMT1 block – human DNMT1 methyltransferase inhibitors, primary screen, biochemical, molecular beacon, fluorescence, HinP1I cleavage, uHTS; 360,000 compounds, 0.83% hits; DNA (cytosine-5)-methyltransferase 1 (Homo sapiens), P26358; inhibition (reported as % activation of signal), % at 10 µM; in the data active = inhibition above about 50%
CSN deneddyl inh – inhibitors of CSN-mediated cullin deneddylation, primary screen, biochemical, fluorescence polarization, uHTS. COP9 signalosome complex subunit 5 (Homo sapiens), Q92905. AID 651999, 2013. 360,000 compounds, 0.38% hits. inhibition, % at 12.5 µM. Purified CSN, SCF-Nedd8-OG deneddylation;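 active = pattern-corrected inhibition above about 35%, with an unprinted fluorescence ratio check between 0.5 and 1.5, limit read from the data, passing the limit was not always enough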
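Detection – fluorescence polarization · System – HEK293T-derived human Csn5 enzyme · Controls – substrate-only high control, full reaction low control · Timing – 90 min, room temperature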
SUMO1-SIM PPI – modulators of SUMO1 protein-protein interactions, primary screen, biochemical, uHTS | Small ubiquitin-related modifier 1 (Homo sapiens), P63165 | SUMO1 binding to a labelled peptide, TR-FRET, 1 h | inhibition, % at 20 µM | 360,000 compounds, 0.33% hits; in the data active = inhibition above about 37%
DNMT1 interf DR – spectral interference with molecular beacon fluorescence, dose response, artefact control for DNMT1 inhibitor project, biochemical, fluorescent molecular beacon; spectral interference counter-screen; 200 tested, under 10 active; AID 602382, 2012; shares compounds with DNMT1 block; IC50, µM; call rule not given here
DNMT1 confirm – DNMT1 methyltransferase inhibitor retest, confirmation, biochemical, molecular beacon, fluorescence, single concentration; shares compounds with DNMT1 block; DNMT1 molecular beacon HinP1I cleavage; inhibition, % at 10 µM; 2,300 compounds, 8% hits; AID 602385, 2012;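 active = average inhibition of at least 30% in the single-concentration confirmation test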
Beacon interf – shows spectral interference in the DNMT1 beacon assay; shares compounds with DNMT1 block; 2,300 compounds, 1% hits; DNMT1 molecular beacon spectral interference counterscreen, fluorescence 485/520; activation (fluorescence interference), % at 10 µM;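 active = activation of at least 30% at 10 µM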;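 note: DNMT1 catalytic domain with a HinP1I cleavage step and a FAM/dabcyl DNA beacon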
Each line names hits and unclear results; the compound was inactive in the other large screens (follow-up assays come after a bar, where shown); ! = not confirmed by another sample.

C[C@@H]1CN([C@@H](C)CO)C(=O)c2cc(N(C)C)ccc2O[C@@H]1CN(C)S(C)(=O)=O	none
COc1cc(C(=O)c2nccc3cc(OC)c(OC)cc23)c([N+](=O)[O-])cc1OC	DNMT1 block 58 | DNMT1 confirm inactive | Beacon interf inactive
COc1ccc(/C=C2/SC(=O)N(CCC(=O)Nc3ccccc3C(=O)O)C2=S)cc1	none
CC(C)CN(C(=O)COC(=O)c1cc2c(s1)CCC2)C1CCS(=O)(=O)C1 (stereo not drawn)	Scp1 inh 89, DNMT1 block 96 | DNMT1 confirm inactive | Beacon interf inactive
COc1ccc(CCNC(=O)C2CCCN(S(=O)(=O)c3ccccc3)C2)cc1 (stereo not drawn)	DNMT1 block 82 | DNMT1 confirm inactive | Beacon interf inactive
Cc1cnc(-c2nc3ccccc3n2C(C)C(=O)Nc2c(C)cccc2C)cn1 (stereo not drawn)	none (no result: Scp1 inh, STEP inh, DNMT1 block)
O=C(c1ccc(=O)oc1)N1CCOCC1	Scp1 inh 77, DNMT1 block 103 | DNMT1 interf DR inactive | DNMT1 confirm 64 | Beacon interf inactive
O=C(N/N=C/c1ccco1)c1cccc(S(=O)(=O)Nc2ccccc2Cl)c1	DNMT1 block 56 | DNMT1 confirm inactive | Beacon interf inactive
COc1ccc(NC(=O)CN(C)C(=O)c2cccc(-n3cccc3)c2)cc1	DNMT1 block 83 (no result: Scp1 inh) | DNMT1 confirm inactive | Beacon interf inactive
COC(=O)Cc1c(C)c2ccc(OCC(=O)NC3CCS(=O)(=O)C3)cc2oc1=O (stereo not drawn)	none
O=C(c1ccc(OC2CCN(Cc3ccccn3)CC2)cc1)N1CCCC(O)C1 (stereo not drawn)	none
CC1=CC(=O)c2ccccc2C1=O	none
N#Cc1c2nc3ccccc3nc2n2cc(NC(=O)c3ccc(F)cc3)ccc12	DNMT1 block 103 | DNMT1 confirm inactive | Beacon interf inactive
O=C(Cc1cccs1)Nc1ccc(S(=O)(=O)Nc2ncccn2)cc1	DNMT1 block 68 | DNMT1 confirm inactive | Beacon interf inactive
COCCNCCCCSc1ccc(Cl)cc1	DNMT1 block 75 | DNMT1 confirm inactive | Beacon interf inactive
CC(C)OCCCn1c(=N)c(C(N)=S)cc2c(=O)n3ccccc3nc21	DNMT1 block 64 | DNMT1 confirm inactive | Beacon interf inactive
O=C(Cc1cccs1)N/N=C/C=C/c1ccco1	DNMT1 block 66 | DNMT1 confirm inactive | Beacon interf inactive
CC(C)Cc1ccc(S(=O)(=O)NCC2CCCO2)cc1 (stereo not drawn)	none
Cc1cc(C)c(NC(=O)CSc2nc(COc3ccccc3)nc3ccccc23)c(C)c1	DNMT1 block 70 | DNMT1 confirm inactive | Beacon interf inactive
N#Cc1ccc(-c2nc3ccc(Cl)cn3c2Cc2ccccc2)cc1	none (no result: Scp1 inh)
Cn1c2ccccc2c(=O)c2c(=O)n(Cc3ccccc3)c(-c3ccc(F)cc3)nc21	DNMT1 block 63 | DNMT1 confirm inactive | Beacon interf inactive
Cc1cccc(C(=O)Oc2c(Br)cc(Br)cc2/C=N/NC(=O)c2ccncc2)c1	none
Cc1cc2c([nH]c3ccccc32)c(C)n1	none
Cn1cnc(C(=O)N2CCN(C(=O)OC(C)(C)C)CC2)c1C(=O)N1CCN(C(=O)OC(C)(C)C)CC1	none
C[c-]1[c-](C)[c-](C)[c-](C)[c-]1C.[Fe].c1cc2nccc(N3CCCC3)[c-]2c1 (stereo not drawn)	Scp1 inh 68!, STEP inh 77, LMPTP inh 71, DNMT1 block 102!, SUMO1-SIM PPI 120 | DNMT1 confirm inactive | Beacon interf inactive
CC(C)C[C@@H]1NC(=O)[C@H](Cc2ccccc2)N(C)C(=O)[C@H](C)NC(=O)c2ccccc2NC(=O)[C@H](Cc2ccc(O)cc2)N(C)C1=O	DNMT1 block 79 | DNMT1 confirm inactive | Beacon interf inactive
COc1cccc(C2=NN(C(=O)C3CC3)C(O)(C(F)(F)F)C2)c1 (stereo not drawn)	none (no result: Scp1 inh)
CC(=O)Nc1ccc(NC(=O)Cn2c(=O)n(-c3ccc(C)cc3)c(=O)c3oc4ccccc4c32)cc1	none
NS(=O)(=O)c1ccc(CCNC(=O)c2ccc(Cl)s2)cc1	none
Cn1nc(CC(=O)NCc2cccc3ccccc23)c2ccccc2c1=O	none
CCOC(=O)c1c(C)[nH]c(C(=O)OCC(=O)Nc2cc(C)c(Cl)cc2OC)c1C	DNMT1 block 60 | DNMT1 confirm inactive | Beacon interf inactive
COc1cccc(-c2[nH]nc3c2C(c2ccoc2)C(C#N)=C(N)O3)c1 (stereo not drawn)	DNMT1 block 67 | DNMT1 confirm inactive | Beacon interf inactive
CC1=NOC(=O)/C1=C\c1ccc(-c2cc(Cl)ccc2Cl)o1	DNMT1 block 81, SUMO1-SIM PPI 48 | DNMT1 confirm inactive | Beacon interf inactive
CCc1ccc(-c2cc(C(F)(F)F)n3nc(C(=O)Nc4cnn(Cc5ccc(C)cc5)c4)cc3n2)s1	DNMT1 block 56 | DNMT1 confirm inactive | Beacon interf inactive
O=C(c1ccc(=O)oc1)N1CCCc2ccccc21	DNMT1 block 105 | DNMT1 confirm inactive | Beacon interf inactive
C[C@H](NC(=O)c1ccco1)C(=O)Nc1nc(-c2ccccn2)cs1	DNMT1 block 77 | DNMT1 confirm inactive | Beacon interf inactive
O=c1oc2c(O)cccc2cc1-c1nc2ccccc2[nH]1	LMPTP inh 66, DNMT1 block 63 | DNMT1 confirm inactive | Beacon interf inactive
O=C(COC(=O)/C=C/c1ccccc1[N+](=O)[O-])NC1CC1	DNMT1 block 50 | DNMT1 confirm inactive | Beacon interf inactive
